ARNT-TACC3 inh = ARNT/TACC3 interaction disruption; 390,000 tested, 0.66% active; Q9Y6A5; AlphaScreen His-ARNT PAS-B/GST-TACC3 binding, luminescence; TACC3 fragment carries E629A point mutation; inhibition, % at 9.99 µM;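 active means mean inhibition of replicates at least 50% and at least half of replicates each reaching 50%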;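 further: 0% = complete ARNT plus TACC3 wells and 100% = ARNT alone without TACC3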
FN deposition inh = fibronectin deposition inhibition | inhibition, % at 12.6 µM | AH1F fibroblasts, Alexa488-fibronectin deposition fluorescence, overnight | 350,000 tested, 0.086% active;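 active means mean inhibition across replicates of 30% or more, regardless of how many single replicates reach that level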;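 further: positive control wells lacked labelled fibronectin entirely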
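Material – AH1F fibroblast monolayer, labelled fibronectin deposition · Reagent – labelled fibronectin 24 nM · Timing – 1 h adhesion, overnight exposure · Measured by – fluorescence at 485 nm excitation, 525 nm emission · Read-out – inhibition of fibronectin deposition signal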
SIRT5 block = sirtuin-5 (human) deacylase inhibition; Q9NXA8; Purified SirT5, succinyl-peptide AMC, trypsin-coupled fluorescence; inhibition, % at 15 µM; 330,000 tested, 1.1% active; in the data active means inhibition above about 15%
Target sequence (Q9NXA8 whole entry, looked up): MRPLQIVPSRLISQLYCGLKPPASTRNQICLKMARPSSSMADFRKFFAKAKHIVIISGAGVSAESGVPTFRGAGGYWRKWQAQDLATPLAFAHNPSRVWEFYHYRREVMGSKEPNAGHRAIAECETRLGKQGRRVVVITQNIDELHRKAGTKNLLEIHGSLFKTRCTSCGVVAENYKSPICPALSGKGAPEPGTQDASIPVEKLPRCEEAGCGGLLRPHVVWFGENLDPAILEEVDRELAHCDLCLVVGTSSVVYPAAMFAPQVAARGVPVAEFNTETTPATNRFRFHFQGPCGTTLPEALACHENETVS
DENV2 CPE rescue = inhibitors of DENV2 cytopathic effect; CPE inhibition, % at 9.99 µM; 350,000 tested, 1.7% active; DENV2-infected cells, cytopathic effect rescue, plate reader; in the data active means CPE inhibition above about 20%, passing the limit was not always enough; tested in BHK-21 cells;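 further: 0% = median of neutral control wells and 100% = median of positive control wells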
FGF22 binding = FGF22 (human) thermal shift binding; AID 651658; recombinant FGF22 thermal shift, SYPRO orange fluorescence; percent of sucrose octasulfate shift, DMSO zero; activity (Tm shift, normalised), % at 9.99 µM; 340,000 tested, 1.5% active; Q9HCT0;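 active means mean Tm shift, scaled 0 neutral to 100 positive control, at about 1.3% or above, every replicate too, limit read from the data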
Target sequence (Q9HCT0 whole entry, looked up): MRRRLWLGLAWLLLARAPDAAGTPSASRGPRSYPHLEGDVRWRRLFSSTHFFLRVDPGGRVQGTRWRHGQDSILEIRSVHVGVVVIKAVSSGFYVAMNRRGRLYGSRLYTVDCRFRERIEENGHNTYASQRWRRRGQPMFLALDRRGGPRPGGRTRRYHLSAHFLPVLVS
Xi reactivation = activators of X-chromosome reactivation in mouse fibroblasts; XiGFP mouse fibroblasts, % GFP-positive cells imaging, 3 d; cells co-treated with 5-aza-dC sensitizer; scaled so ellipticine positive control = 100%; activation, % at 7.58 µM; 360,000 tested, 0.055% active;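 active means mean normalized replicate activation at least 10% and every replicate at or above 10%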;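 further: 0% = median of on-plate neutral control wells and 100% = ellipticine 6 µM median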
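Material: SV40-immortalized XiGFP fibroblast cells, line 68-5-11 | Buffer or medium: DMEM containing 5-aza-dC | Dosing: One concentration, pinned | Times: 3 d treatment, 15 min room-temperature fixation | Controls: Ellipticine 6 µM positive control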
Numbers without * were called inactive. Rows were chosen to be rich in hits. Some 3.8% of all compounds tested hit in one or more screens of this group.

`OCC1OCOC2C(CO)OCOC12` (configuration not stated) gave ARNT-TACC3 inh -2, SIRT5 block 2, DENV2 CPE rescue 123* and FGF22 binding 0.
For O=C1c2cccc3c(N4CCCCC4)ccc(c23)C(=O)N1c1cccc(O)c1 the results were ARNT-TACC3 inh -12, FN deposition inh -7, SIRT5 block -3, DENV2 CPE rescue 9, FGF22 binding 44* and Xi reactivation 2.
C[C@@H]1CN([C@H](C)CO)C(=O)c2cccc(N(C)C)c2O[C@@H]1CN(C)C(=O)NC1CCCCC1 was read as FN deposition inh 3, SIRT5 block 27*, DENV2 CPE rescue -5, FGF22 binding 0 and Xi reactivation 0.
Screening Cc1cc(C)cc(S(=O)(=O)c2cnc3ccccc3n2)c1 returned ARNT-TACC3 inh -5, FN deposition inh -16, SIRT5 block -3, DENV2 CPE rescue 8, FGF22 binding 43* and Xi reactivation 1.
For CCN1C(C)=C(C)S/C1=C1\SC(=S)N(C2CCCCC2)C1=O the results were FN deposition inh 7, SIRT5 block 2, DENV2 CPE rescue 13, FGF22 binding 44* and Xi reactivation 0.
Screening OC[C@H]1[C@@H]2c3ccccc3NC[C@@H]2N1CC1CCOCC1 returned ARNT-TACC3 inh -14, FN deposition inh -6, SIRT5 block -2, DENV2 CPE rescue 22*, FGF22 binding 0 and Xi reactivation 0.
`CNC[C@@H]1Oc2cc(-c3ccncc3)ccc2S(=O)(=O)N([C@@H](C)CO)C[C@H]1C` gave FN deposition inh -12 and Xi reactivation 0.
For O=C(c1cccc(F)c1)N1CCCCN2[C@H](CO)[C@H](c3ccc(-c4ccc(F)cc4)cc3)[C@H]2C1 the results were ARNT-TACC3 inh 5, SIRT5 block -2, DENV2 CPE rescue -5 and FGF22 binding 0.
`COc1cc(Cl)c(CNC[C@H]2O[C@@H](n3cnc(C(N)=O)n3)[C@H](O)[C@@H]2O)c(Cl)c1O` gave ARNT-TACC3 inh -6, FN deposition inh 5, DENV2 CPE rescue -6, FGF22 binding 43* and Xi reactivation 0.
Screening O=C(C[C@@H]1C=C[C@@H](NC(=O)c2ccncc2)[C@@H](CO)O1)NCc1ccncn1 returned SIRT5 block 1, DENV2 CPE rescue -5 and Xi reactivation 0.
For C=C(C)c1cccc(C(C)(C)NC(=O)Nc2ccc(C(C)=O)cc2)c1 the results were ARNT-TACC3 inh -1, FN deposition inh 10 and Xi reactivation 1.
`O=C1NC(=S)S/C1=C\C=C\c1ccc([N+](=O)[O-])o1` gave ARNT-TACC3 inh 11, FN deposition inh -2, SIRT5 block 25*, DENV2 CPE rescue -3, FGF22 binding 0 and Xi reactivation inconclusive.
`CNC[C@H]1Oc2ccccc2C(=O)N(C)C[C@@H]1C` gave FN deposition inh 3 and Xi reactivation 0.
Cc1ccc(S(=O)(=O)N(C)C[C@H]2Oc3ccc(NS(=O)(=O)c4cn(C)cn4)cc3CC(=O)N([C@H](C)CO)C[C@H]2C)cc1 was read as Xi reactivation -1.
Screening Cc1ccc(C(=O)c2oc3ccccc3c2NC(=O)c2cc(-c3ccccc3O)n[nH]2)cc1 returned ARNT-TACC3 inh -8, FN deposition inh 7 and Xi reactivation 23*.
`COc1ccc(NC(=O)N(C)C[C@H]2Oc3ccc(NC(=O)CCN4CCOCC4)cc3C(=O)N([C@@H](C)CO)C[C@@H]2C)cc1` gave ARNT-TACC3 inh 1, FN deposition inh -4, SIRT5 block -3, DENV2 CPE rescue -7, FGF22 binding 0 and Xi reactivation 0.
`Cc1cc(SCC(=O)NCCCN2CCCC2=O)nc2ccccc12` gave ARNT-TACC3 inh -6, FN deposition inh 4, SIRT5 block -2, DENV2 CPE rescue -8, FGF22 binding 0 and Xi reactivation 0.
`Cc1ccc(S(=O)(=O)Nc2ccc3c(c2)C(=O)N([C@@H](C)CO)C[C@@H](C)[C@H](CN(C)S(=O)(=O)c2ccccc2)OCCCC[C@@H](C)O3)cc1` gave ARNT-TACC3 inh -2, FN deposition inh 4, SIRT5 block 9, DENV2 CPE rescue 9 and Xi reactivation 0.
`C/C(CC(=O)Nc1ccc(C)c(Cl)c1)=N\NC(=O)c1ccncc1` gave ARNT-TACC3 inh 7, FN deposition inh -2, SIRT5 block -5, DENV2 CPE rescue 19, FGF22 binding 44* and Xi reactivation 0.
C[C@@H]1CCCCO[C@@H](CN(C)S(=O)(=O)c2ccc(Cl)cc2)[C@H](C)CN([C@@H](C)CO)C(=O)c2cc(NS(=O)(=O)c3ccccc3)ccc2O1 was read as FN deposition inh -11, SIRT5 block 21*, DENV2 CPE rescue 8, FGF22 binding 0 and Xi reactivation 0.
Screening COCC#Cc1ccc([C@H]2[C@@H](CO)N3CCCCN(Cc4cncnc4)C[C@H]23)cc1 returned ARNT-TACC3 inh 6, SIRT5 block -2, DENV2 CPE rescue -3, FGF22 binding 0 and Xi reactivation 0.
For Cc1cc(NC(=O)COn2nnc3ccc(S(C)(=O)=O)cc32)ccc1Br the results were ARNT-TACC3 inh 23, FN deposition inh 11, SIRT5 block 0, DENV2 CPE rescue -2, FGF22 binding 0 and Xi reactivation 0.
O=C1C(N2CCOCC2)=C(n2nnc3ccccc32)C(=O)c2ccccc21 was read as ARNT-TACC3 inh 45* and FN deposition inh 13.
Screening COc1ccc(CN(C)C[C@H]2OCCCC[C@H](C)Oc3ccc(NS(=O)(=O)c4ccc(C)cc4)cc3C(=O)N([C@H](C)CO)C[C@@H]2C)cc1 returned ARNT-TACC3 inh -23, SIRT5 block -1, DENV2 CPE rescue -3 and Xi reactivation 0.
Screening Nc1nnnn1CC(=O)N/N=C/c1cc([N+](=O)[O-])ccc1O returned ARNT-TACC3 inh 67*, SIRT5 block 4, DENV2 CPE rescue -5, FGF22 binding 1 and Xi reactivation 0.
`CN(Cc1nc(-c2cnccn2)no1)C1CC(C)(C)NC(C)(C)C1` gave ARNT-TACC3 inh 6, FN deposition inh 6, SIRT5 block -3, DENV2 CPE rescue 1, FGF22 binding 43* and Xi reactivation 0.

Screening results: PubChem BioAssay, Broad Institute
